Experimental data published in ChEMBL document CHEMBL4190388, “Discovery and Optimization of Indolyl-Containing 4-Hydroxy-2-Pyridone Type II DNA Topoisomerase Inhibitors Active against Multidrug Resistant Gram-negative Bacteria” (J Med Chem, 2018).
In brackets after ≈: the same amount, converted by molar mass.

Legend:
[1] = test system: Escherichia coli; assay: Antibacterial activity against wild type Escherichia coli ATCC 25922 by CLSI M100-S17 protocol based method; format: functional
[2] = Inhibition of His tagged Escherichia coli ATCC 25922 DNA gyrase A expressed in Escherichia coli BL21 (DE3) pLysS cells assessed as reduction in enzyme-mediated supercoiling of relaxed plasmid DNA pNO1 after 30 mins in presence of biotinylated TFO1 by fluorescence assay
[3] = test system: Escherichia coli; assay: Antibacterial activity against fluoroquinolone resistant Escherichia coli SKM18 by CLSI M100-S17 protocol based method; format: functional
[4] = Inhibition of Escherichia coli DNA topoisomerase 4 assessed as reduction in decatenation activity using kinetoplast concatenated DNA as substrate after 30 mins by picogreen dye based fluorescence assay
[5] = test system: Acinetobacter baumannii; assay: Antibacterial activity against beta-lactam resistant Acinetobacter baumannii by broth microdilution method; format: functional; settings: Acinetobacter baumannii; for MIC: read-out: MIC
How it was run: (§1)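 MICs were determined by CLSI broth methods, except that organisms were grown in brain–heart–infusion medium. The panel comprised wild-type and resistant E. coli and A. baumannii strains, including 12 strains whose details are given by reference.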

[6] = test system: Escherichia coli; assay: Antibacterial activity against quinolone resistance Escherichia coli isolate ELZ4251 harboring gyrA/parC mutant by CLSI M100-S17 protocol based method; format: functional
[7] = test system: Acinetobacter baumannii; assay: Antibacterial activity against quinolone resistant Acinetobacter baumannii by broth microdilution method; format: functional; settings: Acinetobacter baumannii; for MIC: read-out: MIC; how it was run: as §1
[8] = Oral bioavailability in CD1 mouse plasma by LC-MS/MS analysis; format: ADME, organism-based
[9] = test system: Escherichia coli; assay: Antibacterial activity against aminoglycoside resistant Escherichia coli by broth microdilution method; format: functional; settings: Escherichia coli; for MIC: read-out: MIC; how it was run: as §1
[10] = Fraction unbound in mouse plasma at 1 uM by equilibrium dialysis method; format: ADME, cell-free
[11] = test system: Acinetobacter baumannii; assay: Antibacterial activity against wild type Acinetobacter baumannii ATCC BAA-747 by CLSI M100-S17 protocol based method; format: functional
[12] = test system: Klebsiella pneumoniae; assay: Antibacterial activity against wild type Klebsiella pneumoniae ATCC 35657 by CLSI M100-S17 protocol based method; format: functional
[13] = test system: Mus musculus; assay: Volume of distribution at steady state in CD1 mouse plasma at 10 mg/kg, iv by LC-MS/MS analysis; format: ADME, organism-based; settings: in vivo
[14] = test system: Escherichia coli; assay: Antibacterial activity against quinolone resistant Escherichia coli by broth microdilution method; format: functional; settings: Escherichia coli; for MIC: read-out: MIC; how it was run: as §1
[15] = test system: Acinetobacter baumannii; assay: Antibacterial activity against fluoroquinolone resistant Acinetobacter baumannii isolate MMX2240 by CLSI M100-S17 protocol based method; format: functional
[16] = test system: Escherichia coli; assay: Antibacterial activity against wild type Escherichia coli ATCC 25922 in presence of HSA by CLSI M100-S17 protocol based method; format: functional
[17] = test system: Escherichia coli; assay: Selectivity ratio of MIC for wild type Escherichia coli ATCC 25922 in presence of HSA to MIC for wild type Escherichia coli ATCC 25922; format: functional
[18] = test system: Mus musculus; assay: Terminal half life in CD1 mouse plasma at 10 mg/kg, iv by LC-MS/MS analysis; format: ADME, organism-based; settings: in vivo
[19] = test system: Acinetobacter baumannii; assay: Antibacterial activity against multidrug resistant Acinetobacter baumannii by broth microdilution method; format: functional; settings: Acinetobacter baumannii; for MIC: read-out: MIC; how it was run: as §1
[20] = test system: Escherichia coli; assay: Antibacterial activity against wild type Escherichia coli by broth microdilution method; format: functional; how it was run: as §1
[21] = test system: Acinetobacter baumannii; assay: Antibacterial activity against aminoglycoside resistant Acinetobacter baumannii by broth microdilution method; format: functional; settings: Acinetobacter baumannii; for MIC: read-out: MIC; how it was run: as §1
[22] = test system: Acinetobacter baumannii; assay: Antibacterial activity against carbapenem resistant Acinetobacter baumannii by broth microdilution method; format: functional; settings: Acinetobacter baumannii; for MIC: read-out: MIC; how it was run: as §1
[23] = test system: Acinetobacter baumannii; assay: Antibacterial activity against wild type Acinetobacter baumannii by broth microdilution method; format: functional; how it was run: as §1
[24] = test system: Escherichia coli; assay: Antibacterial activity against beta-lactam resistant Escherichia coli by broth microdilution method; format: functional; settings: Escherichia coli; for MIC: read-out: MIC; how it was run: as §1
[25] = test system: Escherichia coli; assay: Antibacterial activity against multidrug resistant Escherichia coli by broth microdilution method; format: functional; settings: Escherichia coli; for MIC: read-out: MIC; how it was run: as §1
[26] = test system: Mus musculus; assay: AUC (0 to 24 hrs) in CD1 mouse plasma at 10 mg/kg, iv by LC-MS/MS analysis; format: ADME, organism-based; parameters: time < 24 hr, dose 10 mg/kg, route intravenous; settings: in vivo
How it was run: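 CD-1 mice given a single 10 mg/kg iv dose (n = 3), in either 10% DMSO plus 1% Tween 80 in pH 8.0 phosphate buffer or 20% (2-hydroxypropyl)-β-cyclodextrin in pH 4.0 citrate buffer; plasma exposure measured.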

## CNCc1cc2c3c(ccc2n1C)-c1[nH]c(=O)c(C(=O)O)c(O)c1CCC3
[1]
  MIC: > 12.5 µg/mL
[2]
  IC50: 1000 nM
[3]
  MIC: 6.3 µg/mL (≈ 17.1 µM)
[4]
  IC50: 27900 nM

## CN(C)Cc1cc2cc3c(cc2n1C)CCCc1c-3[nH]c(=O)c(C(=O)O)c1O
[5]
  MIC50: 2 µg/mL (≈ 5.24 µM)
  MIC: 0.12 to 16 µg/mL (≈ 0.315 to 41.9 µM)
[6]
  MIC: 1.6 µg/mL (≈ 4.19 µM)
[7]
  MIC50: 2 µg/mL (≈ 5.24 µM)
  MIC: 0.12 to 16 µg/mL (≈ 0.315 to 41.9 µM)
[8]
  bioavailability: 42%
[9]
  MIC50: 0.5 µg/mL (≈ 1.31 µM)
  MIC90: 1 µg/mL (≈ 2.62 µM)
  MIC: 0.25 to 2 µg/mL (≈ 0.655 to 5.24 µM)
[10]
  Fu: 0.1
[11]
  MIC: 1.6 µg/mL (≈ 4.19 µM)
[12]
  MIC: 0.78 µg/mL (≈ 2.04 µM)
[13]
  Vdss: 11 L/kg
[14]
  MIC50: 0.5 µg/mL (≈ 1.31 µM)
  MIC90: 1 µg/mL (≈ 2.62 µM)
  MIC: 0.25 to 2 µg/mL (≈ 0.655 to 5.24 µM)
[15]
  MIC: 1.6 µg/mL (≈ 4.19 µM)
[16]
  MIC: 12.5 µg/mL
[17]
  Ratio: 4 - 16
[18]
  beta t1/2: 2.9 h
[1]
  MIC: 0.78 µg/mL (≈ 2.04 µM)
[19]
  MIC50: 2 µg/mL (≈ 5.24 µM)
  MIC: 0.12 to 16 µg/mL (≈ 0.315 to 41.9 µM)
[20]
  MIC50: 0.5 µg/mL (≈ 1.31 µM)
  MIC90: 1 µg/mL (≈ 2.62 µM)
[21]
  MIC50: 2 µg/mL (≈ 5.24 µM)
  MIC: 0.12 to 16 µg/mL (≈ 0.315 to 41.9 µM)
[22]
  MIC50: 2 µg/mL (≈ 5.24 µM)
  MIC: 0.12 to 16 µg/mL (≈ 0.315 to 41.9 µM)
[3]
  MIC: 0.78 µg/mL (≈ 2.04 µM)
[23]
  MIC50: 2 µg/mL (≈ 5.24 µM)
  MIC90: > 16 µg/mL
[24]
  MIC50: 0.5 µg/mL (≈ 1.31 µM)
  MIC90: 1 µg/mL (≈ 2.62 µM)
  MIC: 0.25 to 2 µg/mL (≈ 0.655 to 5.24 µM)
[25]
  MIC50: 0.5 µg/mL (≈ 1.31 µM)
  MIC90: 1 µg/mL (≈ 2.62 µM)
  MIC: 0.25 to 2 µg/mL (≈ 0.655 to 5.24 µM)
[26]
  AUC: 3520 ng·h/mL

## CCNCc1cc2cc(-c3[nH]c(=O)c(C(=O)O)c(O)c3CC)ccc2n1C
[5]
  MIC50: 2 µg/mL (≈ 5.41 µM)
  MIC90: 16 µg/mL (≈ 43.3 µM)
  MIC: 0.5 to 32 µg/mL (≈ 1.35 to 86.6 µM)
[6]
  MIC: 3.1 µg/mL (≈ 8.39 µM)
[7]
  MIC50: 2 µg/mL (≈ 5.41 µM)
  MIC90: 16 µg/mL (≈ 43.3 µM)
  MIC: 0.5 to 32 µg/mL (≈ 1.35 to 86.6 µM)
[9]
  MIC50: 1 µg/mL (≈ 2.71 µM)
  MIC90: 4 µg/mL (≈ 10.8 µM)
  MIC: 0.25 to 4 µg/mL (≈ 0.677 to 10.8 µM)
[11]
  MIC: 0.78 µg/mL (≈ 2.11 µM)
[12]
  MIC: 0.39 µg/mL (≈ 1.06 µM)
[14]
  MIC50: 1 µg/mL (≈ 2.71 µM)
  MIC90: 4 µg/mL (≈ 10.8 µM)
  MIC: 0.25 to 4 µg/mL (≈ 0.677 to 10.8 µM)
[15]
  MIC: 6.3 µg/mL (≈ 17.1 µM)
[16]
  MIC: 1.6 µg/mL
[1]
  MIC: 0.39 µg/mL (≈ 1.06 µM)
[2]
  IC50: 300 nM
[19]
  MIC50: 2 µg/mL (≈ 5.41 µM)
  MIC90: 16 µg/mL (≈ 43.3 µM)
  MIC: 0.5 to 32 µg/mL (≈ 1.35 to 86.6 µM)
[20]
  MIC50: 1 µg/mL (≈ 2.71 µM)
  MIC90: 4 µg/mL (≈ 10.8 µM)
[21]
  MIC50: 2 µg/mL (≈ 5.41 µM)
  MIC90: 16 µg/mL (≈ 43.3 µM)
  MIC: 0.5 to 32 µg/mL (≈ 1.35 to 86.6 µM)
[22]
  MIC50: 2 µg/mL (≈ 5.41 µM)
  MIC90: 16 µg/mL (≈ 43.3 µM)
  MIC: 0.5 to 32 µg/mL (≈ 1.35 to 86.6 µM)
[3]
  MIC: 1.6 µg/mL (≈ 4.33 µM)
[23]
  MIC50: 2 µg/mL (≈ 5.41 µM)
  MIC90: 16 µg/mL (≈ 43.3 µM)
[4]
  IC50: 3300 nM
[24]
  MIC50: 1 µg/mL (≈ 2.71 µM)
  MIC90: 4 µg/mL (≈ 10.8 µM)
  MIC: 0.25 to 4 µg/mL (≈ 0.677 to 10.8 µM)
[25]
  MIC50: 1 µg/mL (≈ 2.71 µM)
  MIC90: 4 µg/mL (≈ 10.8 µM)
  MIC: 0.25 to 4 µg/mL (≈ 0.677 to 10.8 µM)
